Values joined by “and” are separate entries in the source; they are usually repeats but may differ in a detail not shown here. Equal values may be shown once.
Tests used:
[1] = molecular target: GABA A receptor alpha-3/beta-2/gamma-2 (Rattus norvegicus, UniProt P18508+P20236+P63138); assay: (§1) Inhibition of [3H]flumazenil binding to rat alpha-3-beta-2-gamma-2 GABA-A receptor subunits expressed in HEK293 cells; type: cell-based
How it was run: (§2)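 Membranes came from HEK293 clonal lines expressing rat GABAA subtypes, grown in MEM/EBSS with 10% FCS, 2 mM glutamine and penicillin/streptomycin at 37 °C in 5% CO2. Membranes were homogenized and centrifuged (48 000 × g, 30 min, 4 °C) in 10 mM K-phosphate pH 7.4 and resuspended with 100 mM KCl. […] Nonspecific binding was defined with 10^-5 M diazepam. Results are the mean of three determinations.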

[2] = molecular target: GABA A receptor alpha-5/beta-3/gamma-2 (Rattus norvegicus, UniProt P18508+P19969+P63079); assay: Inhibition of [3H]flumazenil binding to rat alpha-5-beta-3-gamma-2 GABA-A receptor subunits expressed in HEK293 cells; type: cell-based; how it was run: as §2
Chain of GABA A receptor alpha-5/beta-3/gamma-2 (P18508 whole entry): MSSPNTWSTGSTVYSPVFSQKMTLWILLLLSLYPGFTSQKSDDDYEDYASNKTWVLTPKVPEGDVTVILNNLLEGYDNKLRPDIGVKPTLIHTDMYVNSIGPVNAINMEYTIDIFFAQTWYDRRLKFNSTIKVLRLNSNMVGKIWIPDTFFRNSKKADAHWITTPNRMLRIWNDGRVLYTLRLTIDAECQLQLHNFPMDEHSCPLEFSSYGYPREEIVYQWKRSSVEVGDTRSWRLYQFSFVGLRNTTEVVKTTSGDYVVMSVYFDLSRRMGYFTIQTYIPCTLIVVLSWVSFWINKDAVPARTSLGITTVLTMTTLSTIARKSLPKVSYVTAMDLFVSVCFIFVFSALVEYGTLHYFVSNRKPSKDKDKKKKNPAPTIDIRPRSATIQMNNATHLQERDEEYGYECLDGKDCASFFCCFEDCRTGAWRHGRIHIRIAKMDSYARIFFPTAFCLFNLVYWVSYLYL
Chain of GABA A receptor alpha-5/beta-3/gamma-2 (P19969 whole entry): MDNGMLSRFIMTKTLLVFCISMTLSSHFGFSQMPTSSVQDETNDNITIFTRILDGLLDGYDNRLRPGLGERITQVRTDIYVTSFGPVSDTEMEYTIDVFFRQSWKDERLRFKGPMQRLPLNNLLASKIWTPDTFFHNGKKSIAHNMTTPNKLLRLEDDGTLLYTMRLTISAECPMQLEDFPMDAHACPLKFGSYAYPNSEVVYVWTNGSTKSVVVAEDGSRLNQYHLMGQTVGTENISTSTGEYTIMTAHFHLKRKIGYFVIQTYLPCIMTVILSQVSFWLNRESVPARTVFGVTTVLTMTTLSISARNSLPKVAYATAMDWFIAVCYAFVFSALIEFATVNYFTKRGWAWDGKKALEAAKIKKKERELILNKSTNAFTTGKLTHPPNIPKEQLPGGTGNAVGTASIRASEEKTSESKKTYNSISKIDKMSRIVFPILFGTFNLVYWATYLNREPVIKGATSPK
Chain of GABA A receptor alpha-5/beta-3/gamma-2 (P63079 whole entry): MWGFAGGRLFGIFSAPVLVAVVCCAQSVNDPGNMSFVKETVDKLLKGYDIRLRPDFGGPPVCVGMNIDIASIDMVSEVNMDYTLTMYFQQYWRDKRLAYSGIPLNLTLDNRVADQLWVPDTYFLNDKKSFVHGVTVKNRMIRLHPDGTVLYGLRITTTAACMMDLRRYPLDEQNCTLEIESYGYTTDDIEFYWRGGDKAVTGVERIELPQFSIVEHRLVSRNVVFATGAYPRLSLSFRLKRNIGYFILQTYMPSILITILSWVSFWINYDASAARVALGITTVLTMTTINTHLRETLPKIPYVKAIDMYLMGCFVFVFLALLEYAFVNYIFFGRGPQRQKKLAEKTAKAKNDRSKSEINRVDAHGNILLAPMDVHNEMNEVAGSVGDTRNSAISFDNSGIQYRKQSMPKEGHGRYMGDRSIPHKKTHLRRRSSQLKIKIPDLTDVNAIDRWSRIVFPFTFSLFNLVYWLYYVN

[3] = molecular target: GABA-A receptor; anion channel; assay: Inhibition of [3H]- flumazenil binding to benzodiazepine receptor in bovine brain membranes; type: cell membranes
How it was run: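 Bovine brain membranes were freeze-thawed, washed by suspension and centrifugation in 50 mM tris-citrate pH 7.4, then used for competition binding against [3H]flumazenil. Specific binding inhibition was first measured at a fixed 10 µM. Protein was measured by the Lowry method.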

[4] = molecular target: GABA-A receptor; alpha-1/beta-2/gamma-2 (Rattus norvegicus, UniProt P18508+P62813+P63138); assay: Inhibition of [3H]flumazenil binding to rat alpha-1-beta-2-gamma-2 GABA-A receptor subunits expressed in HEK293 cells; type: cell-based; how it was run: as §2
Chain of GABA-A receptor; alpha-1/beta-2/gamma-2 (P18508 whole entry): as the sequence (P18508 whole entry) above
Chain of GABA-A receptor; alpha-1/beta-2/gamma-2 (P62813 whole entry): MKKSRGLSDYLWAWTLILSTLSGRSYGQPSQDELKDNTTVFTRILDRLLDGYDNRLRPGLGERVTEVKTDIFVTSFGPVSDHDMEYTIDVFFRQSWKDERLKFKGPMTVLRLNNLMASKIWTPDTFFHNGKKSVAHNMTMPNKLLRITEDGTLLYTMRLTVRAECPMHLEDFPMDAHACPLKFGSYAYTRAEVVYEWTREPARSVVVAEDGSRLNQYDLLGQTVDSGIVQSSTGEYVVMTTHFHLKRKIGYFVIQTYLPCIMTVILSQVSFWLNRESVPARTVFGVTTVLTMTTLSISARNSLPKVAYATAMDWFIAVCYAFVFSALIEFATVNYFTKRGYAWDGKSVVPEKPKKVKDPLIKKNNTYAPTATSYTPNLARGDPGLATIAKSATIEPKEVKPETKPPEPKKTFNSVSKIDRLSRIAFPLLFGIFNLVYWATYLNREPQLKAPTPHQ
Chain of GABA-A receptor; alpha-1/beta-2/gamma-2 (P63138 whole entry): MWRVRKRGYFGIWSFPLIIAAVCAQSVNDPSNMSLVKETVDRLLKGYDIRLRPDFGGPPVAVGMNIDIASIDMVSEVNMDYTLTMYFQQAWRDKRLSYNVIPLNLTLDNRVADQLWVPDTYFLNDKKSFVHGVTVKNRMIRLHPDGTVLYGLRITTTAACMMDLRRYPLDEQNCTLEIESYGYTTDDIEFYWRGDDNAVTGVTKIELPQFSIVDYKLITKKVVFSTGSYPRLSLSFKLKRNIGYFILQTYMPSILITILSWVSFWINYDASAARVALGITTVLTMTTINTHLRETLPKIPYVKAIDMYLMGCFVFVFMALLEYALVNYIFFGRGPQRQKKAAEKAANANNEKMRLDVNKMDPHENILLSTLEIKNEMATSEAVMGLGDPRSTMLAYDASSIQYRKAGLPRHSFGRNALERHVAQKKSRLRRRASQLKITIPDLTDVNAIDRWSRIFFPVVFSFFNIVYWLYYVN

[5] = molecular target: T1, GABA-A receptor; anion channel (Bos taurus) (UniProt P10063+P08220+P20237+P08219+P10064+P22300); assay: Inhibition of [3H]- flumazenil binding to benzodiazepine receptor in bovine brain membranes at a dose of 10 uM; type: cell membranes
How it was run: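 Bovine brain membranes were freeze-thawed, washed by suspension and centrifugation in 50 mM tris-citrate pH 7.4, then used for competition binding against [3H]flumazenil. Specific binding inhibition was first measured at a fixed 10 µM. […] Protein was measured by the Lowry method.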

[6] = molecular target: GABA A receptor alpha-3/beta-2/gamma-2 (Rattus norvegicus) (UniProt P18508+P20236+P63138); assay: as §1; type: cell-based; how it was run: as §2
[7] = Ratio of Ki with out GABA and with GABA
[8] = molecular target: T1, GABA-A receptor; anion channel (Bos taurus); assay: Relative bindign to GABA-A receptor in the presence and absence of GABA (GABA shift), Ki(-GABA)/Ki(+GABA); type: protein-complex assay
How it was run: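 [3H]flumazenil displacement Ki was measured both with and without GABA, using exhaustively washed bovine brain membranes or HEK293 membranes expressing rat α1β2γ2, α3β2γ2 or α5β3γ2. GABA ratio = Ki(without GABA)/Ki(with GABA).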

[9] = molecular target: T2, GABA A receptor alpha-5/beta-3/gamma-2 (Rattus norvegicus) (UniProt P18508+P19969+P63079); conditions: HEK293, 10 uM
[10] = molecular target: T2, GABA A receptor alpha-5/beta-3/gamma-2 (Rattus norvegicus); assay: Inhibition of [3H]flumazenil binding to rat alpha-5-beta-3-gamma-2 GABA-A receptor subunits expressed in HEK293 cells at 10 uM; type: cell-based; how it was run: as §2

Chain of GABA A receptor alpha-3/beta-2/gamma-2 (P18508 whole entry): as the sequence (P18508 whole entry) above
Chain of GABA A receptor alpha-3/beta-2/gamma-2 (P20236 whole entry): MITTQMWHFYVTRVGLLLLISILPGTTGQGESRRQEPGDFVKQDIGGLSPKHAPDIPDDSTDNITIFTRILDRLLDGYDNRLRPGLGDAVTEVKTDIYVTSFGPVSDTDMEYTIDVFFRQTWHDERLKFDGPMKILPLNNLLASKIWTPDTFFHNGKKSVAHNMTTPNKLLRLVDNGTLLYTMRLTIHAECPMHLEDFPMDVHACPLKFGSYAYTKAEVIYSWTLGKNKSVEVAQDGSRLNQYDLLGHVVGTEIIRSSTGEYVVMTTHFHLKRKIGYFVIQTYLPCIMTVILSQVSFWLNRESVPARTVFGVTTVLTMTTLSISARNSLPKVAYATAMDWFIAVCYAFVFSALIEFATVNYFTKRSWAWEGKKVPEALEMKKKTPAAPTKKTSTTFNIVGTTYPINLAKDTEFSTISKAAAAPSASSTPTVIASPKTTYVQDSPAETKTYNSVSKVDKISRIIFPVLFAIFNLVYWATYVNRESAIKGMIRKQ
Chain of GABA A receptor alpha-3/beta-2/gamma-2 (P63138 whole entry): as the sequence (P63138 whole entry) above

Compound	Ki [3] [nM]	inhibition [5] [%]	other results
C[C@@H](NC(=O)C(=O)c1c[nH]c2ccc([N+](=O)[O-])cc12)c1ccccc1	17	–	Ki [1]: 283 nM; Ki [2]: 239 nM; Ki [4]: 14 nM
Cc1ccc([C@@H](C)NC(=O)C(=O)c2c[nH]c3ccc(Cl)cc23)cc1	105	–	–
O=C(N[C@H]1CCc2ccccc21)C(=O)c1c[nH]c2ccc([N+](=O)[O-])cc12	–	< 80	–
C[C@@H](NC(=O)C(=O)c1c[nH]c2ccccc12)c1ccccc1	1310	–	inhibition [6]: 5%; Ki [2]: 5500 nM; Ki [4]: 1150 nM
C[C@H](NC(=O)C(=O)c1c[nH]c2ccccc12)c1ccc([N+](=O)[O-])cc1	–	< 80	–
O=C(NCc1ccc([N+](=O)[O-])cc1)C(=O)c1c[nH]c2ccc(Cl)cc12	1370	–	–
CCOC(=O)[C@@H](C)NC(=O)C(=O)c1c[nH]c2ccc([N+](=O)[O-])cc12	45	–	–
COc1ccc2[nH]cc(C(=O)C(=O)NNc3ccc([N+](=O)[O-])cc3)c2c1	–	< 80	–
C[C@@H](NC(=O)C(=O)c1c[nH]c2ccccc12)c1ccc([N+](=O)[O-])cc1	–	< 80	–
COc1ccc(CNC(=O)C(=O)c2c[nH]c3ccc([N+](=O)[O-])cc23)cc1	–	–	Ki [1]: 137 nM; Ratio [7]: 1.11 and 0.96 and 0.9; Ki [2]: 126 nM; Ki [4]: 42 nM
COc1ccc(C(C)NC(=O)C(=O)c2c[nH]c3ccc([N+](=O)[O-])cc23)cc1OC (racemic)	55	–	–
CCOC(=O)[C@H](C)NC(=O)C(=O)c1c[nH]c2ccc([N+](=O)[O-])cc12	1950	–	–
Cc1ccc([C@@H](C)NC(=O)C(=O)c2c[nH]c3ccccc23)cc1	1150	–	–
CCOC(=O)CNC(=O)C(=O)c1c[nH]c2ccc([N+](=O)[O-])cc12	2700	–	–
C[C@H](NC(=O)C(=O)c1c[nH]c2ccc(Cl)cc12)c1ccccc1	100	–	–
C[C@H](NC(=O)C(=O)c1c[nH]c2ccc([N+](=O)[O-])cc12)c1ccc([N+](=O)[O-])cc1	–	< 80	–
O=C(C(=O)N1Cc2ccccc2C1)c1c[nH]c2ccc([N+](=O)[O-])cc12	–	< 80	–
O=C(NC(CO)c1ccccc1)C(=O)c1c[nH]c2ccc([N+](=O)[O-])cc12 (racemic)	–	< 80	–
O=C(NNc1ccc([N+](=O)[O-])cc1)C(=O)c1c[nH]c2ccc([N+](=O)[O-])cc12	–	< 80	–
COc1ccc2[nH]cc(C(=O)C(=O)NCc3ccc(Cl)cc3)c2c1	–	< 80	–
COc1ccc(C(C)NC(=O)C(=O)c2c[nH]c3ccc([N+](=O)[O-])cc23)cc1 (racemic)	113	–	–

Compound	Ki [3] [nM]	inhibition [5] [%]	other results
O=C(NC(CO)c1ccccc1)C(=O)c1c[nH]c2ccccc12 (racemic)	–	< 80	–
O=C(N[C@H]1CCc2ccccc21)C(=O)c1c[nH]c2ccc(Cl)cc12	–	< 80	–
COc1ccc(NNC(=O)C(=O)c2c[nH]c3ccc(OC)cc23)cc1	–	< 80	–
O=C(N[C@H]1CCc2ccccc21)C(=O)c1c[nH]c2ccccc12	–	< 80	–
Cc1ccc([C@@H](C)NC(=O)C(=O)c2c[nH]c3ccc([N+](=O)[O-])cc23)cc1	34	–	–
CCOC(=O)C(NC(=O)C(=O)c1c[nH]c2ccc([N+](=O)[O-])cc12)c1ccccc1 (racemic)	–	< 80	–
O=C(NCc1ccc([N+](=O)[O-])cc1)C(=O)c1c[nH]c2ccc([N+](=O)[O-])cc12	620	–	–
Cc1ccc([C@H](C)NC(=O)C(=O)c2c[nH]c3ccc([N+](=O)[O-])cc23)cc1	–	< 80	–
O=C(N[C@@H]1CCc2ccccc21)C(=O)c1c[nH]c2ccc([N+](=O)[O-])cc12	28	–	Ratio [8]: 1.13; Ki [1]: 1960 nM; Ratio [7]: 1.12 and 0.98; Ki [2]: 95 nM; Ki [4]: 9 nM
C[C@H](NC(=O)C(=O)c1c[nH]c2ccccc12)c1ccccc1	–	< 80	–
O=C(NNc1ccc([N+](=O)[O-])cc1)C(=O)c1c[nH]c2ccccc12	–	–	Ki [1]: 40 nM; Ratio [7]: 0.96 and 0.98 and 0.8; Ki [2]: 43 nM; Ki [4]: 25 nM
O=C(NC1Cc2ccccc2C1)C(=O)c1c[nH]c2ccc([N+](=O)[O-])cc12	–	< 80	–
C[C@@H](NC(=O)C(=O)c1c[nH]c2ccc(Cl)cc12)c1ccc([N+](=O)[O-])cc1	695	–	–
COc1ccc(C(C)NC(=O)C(=O)c2c[nH]c3ccccc23)cc1OC (racemic)	850	–	–
COc1ccc(NNC(=O)C(=O)c2c[nH]c3ccc([N+](=O)[O-])cc23)cc1	–	< 80	–
Cc1ccc(-c2nc3ccc(C)cn3c2CC(=O)N(C)C)cc1	–	–	inhibition [9]: 35%
N#CC(NC(=O)C(=O)c1c[nH]c2ccccc12)c1ccccc1 (racemic)	–	< 80	–
O=C(C(=O)N1Cc2ccccc2C1)c1c[nH]c2ccccc12	123	–	Ki [1]: 3200 nM; Ratio [7]: 1.06 and 1.1; Ki [4]: 224 nM; inhibition [10]: 43%
COc1ccc(C(C)NC(=O)C(=O)c2c[nH]c3ccccc23)cc1 (racemic)	1170	–	–
O=C(NCc1ccc([N+](=O)[O-])cc1)C(=O)c1c[nH]c2ccccc12	21	–	Ki [1]: 1600 nM; Ratio [7]: 0.9 and 0.91 and 0.73; Ki [2]: 58 nM; Ki [4]: 16 nM
O=C(C(=O)N1Cc2ccccc2C1)c1c[nH]c2ccc(Cl)cc12	–	< 80	–

Compound	Ki [3] [nM]	inhibition [5] [%]	other results
N#CC(NC(=O)C(=O)c1c[nH]c2ccc([N+](=O)[O-])cc12)c1ccccc1 (racemic)	241	–	–
CCOC(=O)C(NC(=O)C(=O)c1c[nH]c2ccccc12)c1ccccc1 (racemic)	–	< 80	–
O=C(NCc1ccc(Cl)cc1)C(=O)c1c[nH]c2ccc([N+](=O)[O-])cc12	–	< 80	–
O=C(N[C@@H]1CCc2ccccc21)C(=O)c1c[nH]c2ccc(Cl)cc12	80	–	–
C[C@@H](NC(=O)C(=O)c1c[nH]c2ccc([N+](=O)[O-])cc12)c1ccc([N+](=O)[O-])cc1	78	–	–
O=C(NC1Cc2ccccc2C1)C(=O)c1c[nH]c2ccccc12	–	< 80	–
O=C(NCc1ccc(Cl)cc1)C(=O)c1c[nH]c2ccc(Cl)cc12	–	< 80	–
C[C@@H](NC(=O)C(=O)c1c[nH]c2ccc(Cl)cc12)c1ccccc1	–	< 80	–
COc1ccc(C(C)NC(=O)C(=O)c2c[nH]c3ccc(Cl)cc23)cc1 (racemic)	103	–	–
Cc1ccc([C@H](C)NC(=O)C(=O)c2c[nH]c3ccc(Cl)cc23)cc1	–	< 80	–
COc1ccc(C(C)NC(=O)C(=O)c2c[nH]c3ccc(Cl)cc23)cc1OC (racemic)	153	–	–
C[C@H](NC(=O)C(=O)c1c[nH]c2ccc([N+](=O)[O-])cc12)c1ccccc1	–	< 80	–
O=C(N[C@@H]1CCc2ccccc21)C(=O)c1c[nH]c2ccccc12	675	–	inhibition [6]: 28%; Ki [2]: 2160 nM; Ki [4]: 225 nM
Cc1ccc([C@H](C)NC(=O)C(=O)c2c[nH]c3ccccc23)cc1	–	< 80	–
COc1ccc(NNC(=O)C(=O)c2c[nH]c3ccc(Cl)cc23)cc1	–	< 80	–
C[C@H](NC(=O)C(=O)c1c[nH]c2ccc(Cl)cc12)c1ccc([N+](=O)[O-])cc1	–	< 80	–
O=C(NC1Cc2ccccc2C1)C(=O)c1c[nH]c2ccc(Cl)cc12	–	< 80	–
O=C(NNc1ccc([N+](=O)[O-])cc1)C(=O)c1c[nH]c2ccc(Cl)cc12	–	< 80	–
COc1ccc(CNC(=O)C(=O)c2c[nH]c3ccc(OC)cc23)cc1	494	–	–

From ChEMBL document CHEMBL1134525, “Novel N-(arylalkyl)indol-3-ylglyoxylylamides targeted as ligands of the benzodiazepine receptor: synthesis, biological evaluation, and molecular modeling analysis of the structure-activity relationships” (J Med Chem, 2001)
